ChEMBL document CHEMBL4813947, “New dual ATP-competitive inhibitors of bacterial DNA gyrase and topoisomerase IV active against ESKAPE pathogens” (Eur J Med Chem, 2021)
≈ marks a conversion by molar mass, not a printed value.

What was measured:
[1] = Inhibition of Staphylococcus aureus topoisomerase assessed as reduction in relaxation of supercoiled pNO1 DNA measured after 30 mins by fluorescence assay
Outline: (§1)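 Enzyme run per an earlier-reported procedure; IC50 fitted from seven inhibitor concentrations, mean of three independent measurements.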

[2] = Inhibition of Escherichia coli topoisomerase assessed as reduction in relaxation of supercoiled pNO1 DNA measured after 30 mins by fluorescence assay; outline: as §1
DNA gyrase [3] = biological target: DNA gyrase (Staphylococcus aureus, UniProt P0A0K8+P20831); assay: Inhibition of Staphylococcus aureus DNA gyrase assessed reduction in supercoiling of relaxed pNO1 DNA measured after 30 mins by fluorescence assay
DNA gyrase [4] = biological target: DNA gyrase (Escherichia coli, UniProt P0AES4+P0AES6); assay: Inhibition of Escherichia coli DNA gyrase assessed as reduction in supercoiling of relaxed pNO1 DNA measured after 30 mins by fluorescence assay
Klebsiella pneumoniae = assay: Antibacterial activity against Klebsiella pneumoniae ATCC 10031 assessed as inhibition of bacterial growth by CLSI protocol based broth microdilution assay; type: functional
Staphylococcus aureus [5] = assay: Antibacterial activity against methicillin-resistant Staphylococcus aureus ATCC 43300 assessed as inhibition of bacterial growth by CLSI protocol based broth microdilution assay; type: functional
Outline: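 Minimum inhibitory concentration by standard serial broth microdilution following CLSI guidelines. Medium was MHBII broth (22 g/L powder: beef extract, casein acid hydrolysate, starch), with MHBII agar (14 g agar per L broth). Where noted, assayed without and with efflux pump substrate phenylalanine-arginine β-naphthylamide (PAβN).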

Acinetobacter baumannii = assay: Antibacterial activity against Acinetobacter baumannii ATCC 17978 assessed as inhibition of bacterial growth by CLSI protocol based broth microdilution assay; type: functional
Pseudomonas aeruginosa = assay: Antibacterial activity against Pseudomonas aeruginosa ATCC 27853 assessed as inhibition of bacterial growth by CLSI protocol based broth microdilution assay; type: functional
Staphylococcus aureus [6] = assay: Antibacterial activity against Staphylococcus aureus ATCC 29213 assessed as inhibition of bacterial growth by CLSI protocol based broth microdilution assay; type: functional
Enterococcus faecalis = assay: Antibacterial activity against Enterococcus faecalis ATCC 29212 assessed as inhibition of bacterial growth by CLSI protocol based broth microdilution assay; type: functional
Escherichia coli = assay: Antibacterial activity against Escherichia coli ATCC 25922 assessed as inhibition of bacterial growth by CLSI protocol based broth microdilution assay; type: functional

DNA gyrase (Staphylococcus aureus, UniProt P0A0K8+P20831), sequence (P0A0K8 whole entry): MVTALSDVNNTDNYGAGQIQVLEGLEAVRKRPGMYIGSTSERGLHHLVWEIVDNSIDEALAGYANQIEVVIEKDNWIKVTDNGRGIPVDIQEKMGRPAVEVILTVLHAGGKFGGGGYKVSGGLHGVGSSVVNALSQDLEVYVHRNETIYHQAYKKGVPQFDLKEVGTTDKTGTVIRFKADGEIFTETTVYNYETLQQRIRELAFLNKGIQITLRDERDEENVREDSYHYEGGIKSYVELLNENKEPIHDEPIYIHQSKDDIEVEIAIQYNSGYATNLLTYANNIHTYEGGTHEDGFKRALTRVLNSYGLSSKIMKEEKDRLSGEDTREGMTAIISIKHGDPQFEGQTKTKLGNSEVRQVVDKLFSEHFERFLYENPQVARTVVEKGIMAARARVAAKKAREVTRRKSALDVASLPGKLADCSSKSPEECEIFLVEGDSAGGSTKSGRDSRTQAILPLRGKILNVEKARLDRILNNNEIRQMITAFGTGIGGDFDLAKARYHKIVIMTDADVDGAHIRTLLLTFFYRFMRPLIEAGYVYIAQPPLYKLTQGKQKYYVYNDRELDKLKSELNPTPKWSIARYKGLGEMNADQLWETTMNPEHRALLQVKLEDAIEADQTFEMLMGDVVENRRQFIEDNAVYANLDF
DNA gyrase (Staphylococcus aureus, UniProt P0A0K8+P20831), sequence (P20831 whole entry): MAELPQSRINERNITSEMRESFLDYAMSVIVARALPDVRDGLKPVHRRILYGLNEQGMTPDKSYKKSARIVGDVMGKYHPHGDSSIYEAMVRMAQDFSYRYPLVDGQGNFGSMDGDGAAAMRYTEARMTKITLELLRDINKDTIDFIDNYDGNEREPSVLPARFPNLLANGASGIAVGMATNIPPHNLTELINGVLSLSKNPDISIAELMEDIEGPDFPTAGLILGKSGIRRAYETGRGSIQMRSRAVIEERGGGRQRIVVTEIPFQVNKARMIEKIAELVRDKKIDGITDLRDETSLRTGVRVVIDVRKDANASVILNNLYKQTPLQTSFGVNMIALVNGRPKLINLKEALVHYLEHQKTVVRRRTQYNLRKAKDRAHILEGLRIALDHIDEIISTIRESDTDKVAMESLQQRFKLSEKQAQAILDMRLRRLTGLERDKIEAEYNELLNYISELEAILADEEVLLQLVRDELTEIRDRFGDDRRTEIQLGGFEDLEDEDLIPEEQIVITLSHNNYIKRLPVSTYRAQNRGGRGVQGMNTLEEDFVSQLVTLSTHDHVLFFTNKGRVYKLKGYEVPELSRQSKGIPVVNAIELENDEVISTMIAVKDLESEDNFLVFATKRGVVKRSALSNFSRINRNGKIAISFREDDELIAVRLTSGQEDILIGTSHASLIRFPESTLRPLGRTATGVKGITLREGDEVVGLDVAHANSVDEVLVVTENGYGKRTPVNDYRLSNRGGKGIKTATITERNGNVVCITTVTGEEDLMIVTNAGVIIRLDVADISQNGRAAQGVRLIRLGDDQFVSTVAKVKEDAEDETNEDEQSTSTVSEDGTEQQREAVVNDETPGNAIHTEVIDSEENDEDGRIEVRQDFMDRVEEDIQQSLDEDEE

SMILES | IC50 [1] | IC50 [2] | IC50 (DNA gyrase [3]) | IC50 (DNA gyrase [4]) | MIC (Klebsiella pneumoniae) | MIC (Staphylococcus aureus [5]) | MIC (Acinetobacter baumannii) | MIC (Pseudomonas aeruginosa) | MIC (Staphylococcus aureus [6]) | MIC (Enterococcus faecalis) | MIC (Escherichia coli)
Cc1[nH]c(C(=O)Nc2nc3c(OCCN4CCOCC4)cc(C(=O)NCC#N)cc3s2)c(Cl)c1Cl | 520 nM | > 1000 nM | 100 nM | < 10 nM |  |  |  |  |  |  | 
Cc1[nH]c(C(=O)Nc2nc3c(OCc4ccccc4)cc(C(N)=O)cc3s2)c(Cl)c1Cl | > 1000 nM | > 1000 nM | > 1000 nM |  |  |  |  |  |  |  | 
Cc1[nH]c(C(=O)Nc2nc3ccc(C(=O)NO)cc3s2)c(Cl)c1Cl | > 1000 nM | > 1000 nM | 720 nM |  | > 64 µg/mL | 32 µg/mL (≈ 83.1 µM) | > 64 µg/mL | > 64 µg/mL | 64 µg/mL (≈ 166 µM) | 0.5 µg/mL (≈ 1.3 µM) | > 64 µg/mL
Cc1[nH]c(C(=O)Nc2nc3c(OCc4ccccc4)cc(-c4nnn[nH]4)cc3s2)c(Cl)c1Cl | 89 nM |  | 26 nM |  | > 64 µg/mL | 4 µg/mL (≈ 7.99 µM) | > 64 µg/mL | > 64 µg/mL | 4 µg/mL (≈ 7.99 µM) | 0.125 µg/mL (≈ 0.25 µM) | > 64 µg/mL
Cc1[nH]c(C(=O)Nc2nc3c(OCCN)cc(C(=O)O)cc3s2)c(Cl)c1Cl | 160 nM | > 1000 nM | 48 nM | < 10 nM |  |  |  |  |  |  | 
Cc1[nH]c(C(=O)Nc2nc3c(OCc4ccccc4)cc(C(=O)NCC#N)cc3s2)c(Cl)c1Cl | > 1000 nM | > 1000 nM | 180 nM | < 10 nM | > 64 µg/mL | 4 µg/mL (≈ 7.78 µM) | > 64 µg/mL | > 64 µg/mL | 4 µg/mL (≈ 7.78 µM) | 16 µg/mL (≈ 31.1 µM) | > 64 µg/mL
Cc1[nH]c(C(=O)Nc2nc3ccc(C(=O)O)cc3s2)c(Cl)c1Cl | 66 nM | 500 nM |  |  | 1 µg/mL (≈ 2.7 µM) | 0.125 µg/mL (≈ 0.338 µM) | 4 µg/mL (≈ 10.8 µM) | 8 µg/mL (≈ 21.6 µM) | 1 µg/mL (≈ 2.7 µM) | 0.125 µg/mL (≈ 0.338 µM) | 4 µg/mL (≈ 10.8 µM)
Cc1[nH]c(C(=O)Nc2nc3c(OCCN4CCOCC4)cc(C(=O)O)cc3s2)c(Cl)c1Cl | 66 nM | 220 nM | 17 nM | < 10 nM |  |  |  |  |  |  | 
Cc1[nH]c(C(=O)Nc2nc3cc(C(=O)O)ccc3s2)c(Cl)c1Cl | > 1000 nM | > 1000 nM | > 1000 nM |  |  |  |  |  |  |  | 
Cc1[nH]c(C(=O)Nc2nc3c(OCc4ccc(C(=O)O)cc4)cc(C(=O)O)cc3s2)c(Cl)c1Cl | 12 nM | 260 nM | < 10 nM | < 10 nM |  |  |  |  |  |  | 
Cc1[nH]c(C(=O)Nc2nc3c(OCc4ccccc4)cc(C#N)cc3s2)c(Cl)c1Cl | > 1000 nM | > 1000 nM | > 1000 nM | > 1000 nM |  |  |  |  |  |  | 
Cc1[nH]c(C(=O)Nc2nc3c(F)cc(C(=O)O)cc3s2)c(Cl)c1Cl | 240 nM | 200 nM | 17 nM | < 10 nM | 4 µg/mL (≈ 10.3 µM) | 0.0625 µg/mL (≈ 0.161 µM) | 8 µg/mL (≈ 20.6 µM) | 64 µg/mL (≈ 165 µM) | 0.5 µg/mL (≈ 1.29 µM) | 0.0625 µg/mL (≈ 0.161 µM) | 16 µg/mL (≈ 41.2 µM)
Cc1[nH]c(C(=O)Nc2nc3c(OCc4cccs4)cc(C(=O)O)cc3s2)c(Cl)c1Cl | 88 nM | 300 nM | < 10 nM | < 10 nM | 4 µg/mL (≈ 8.29 µM) | 0.5 µg/mL (≈ 1.04 µM) | 1 µg/mL (≈ 2.07 µM) | 4 µg/mL (≈ 8.29 µM) | 0.0625 µg/mL (≈ 0.13 µM) | 0.0163 µg/mL (≈ 0.0338 µM) | 8 µg/mL (≈ 16.6 µM)
Cc1[nH]c(C(=O)Nc2nc3ccc(C#N)cc3s2)c(Cl)c1Cl | > 1000 nM | > 1000 nM | > 1000 nM | > 1000 nM |  |  |  |  |  |  | 
Cc1[nH]c(C(=O)Nc2nc3ccc(C(N)=O)cc3s2)c(Cl)c1Cl | 320 nM | 490 nM | 59 nM |  |  |  |  |  |  |  | 
COc1cc(C(=O)O)cc2sc(NC(=O)c3[nH]c(C)c(Cl)c3Cl)nc12 | 390 nM | 160 nM | 44 nM | < 10 nM | 2 µg/mL (≈ 5 µM) | 0.5 µg/mL (≈ 1.25 µM) | 16 µg/mL (≈ 40 µM) | 64 µg/mL (≈ 160 µM) | 2 µg/mL (≈ 5 µM) | 0.25 µg/mL (≈ 0.625 µM) | 64 µg/mL (≈ 160 µM)
Cc1[nH]c(C(=O)N(c2nc3ccc(C(=O)O)cc3s2)C2CC2)c(Cl)c1Cl | > 1000 nM | > 1000 nM | > 1000 nM |  | 64 µg/mL (≈ 156 µM) | 2 µg/mL (≈ 4.87 µM) | > 64 µg/mL | > 64 µg/mL | 2 µg/mL (≈ 4.87 µM) | 0.25 µg/mL (≈ 0.609 µM) | > 64 µg/mL
Cc1[nH]c(C(=O)Nc2nc3ccc(C(=O)O)cc3s2)c(Cl)c1Br | 61 nM | 220 nM | 24 nM | < 10 nM | 2 µg/mL (≈ 4.82 µM) | 2 µg/mL (≈ 4.82 µM) | 4 µg/mL (≈ 9.65 µM) | 8 µg/mL (≈ 19.3 µM) | 0.125 µg/mL (≈ 0.301 µM) | 0.0625 µg/mL (≈ 0.151 µM) | > 64 µg/mL
Cc1[nH]c(C(=O)Nc2nc3ccc(C(=O)NCC#N)cc3s2)c(Cl)c1Cl | > 1000 nM | > 1000 nM | 310 nM |  |  |  |  |  |  |  | 
O=C(O)c1ccc2nc(NC(=O)c3cc(Cl)c(Cl)[nH]3)sc2c1 | > 1000 nM | 280 nM | 500 nM |  |  |  |  |  |  |  | 
Cc1[nH]c(C(=O)Nc2nc3c(OCc4cccc(C(=O)O)c4)cc(C(=O)O)cc3s2)c(Cl)c1Cl | 13 nM | 170 nM | < 10 nM | < 10 nM |  |  |  |  |  |  | 
COc1ccc2nc(NC(=O)c3[nH]c(C)c(Cl)c3Cl)sc2c1 | > 1000 nM | > 1000 nM | > 1000 nM | > 1000 nM |  |  |  |  |  |  | 
O=C(O)c1cc(O)c2nc(NC(=O)c3cc(Br)c(Br)[nH]3)sc2c1 | 240 nM | 180 nM | 170 nM |  |  |  |  |  |  |  | 
Cc1[nH]c(C(=O)Nc2nc3c(OCc4cccc(F)c4)cc(C(=O)O)cc3s2)c(Cl)c1Cl | < 10 nM |  | < 10 nM |  | > 64 µg/mL | 0.0625 µg/mL (≈ 0.126 µM) | 2 µg/mL (≈ 4.05 µM) | 64 µg/mL (≈ 129 µM) | 0.0625 µg/mL (≈ 0.126 µM) | 0.001 µg/mL (≈ 0.00202 µM) | 
Cc1[nH]c(C(=O)N(c2nc3ccc(C(=O)O)cc3s2)C(C)C)c(Cl)c1Cl | > 1000 nM | > 1000 nM | > 1000 nM |  |  |  |  |  |  |  | 
O=C(O)c1ccc2nc(NC(=O)c3cc(Br)c(Br)[nH]3)sc2c1 | 300 nM | > 1000 nM | > 1000 nM |  |  |  |  |  |  |  | 
O=C(NO)c1ccc2nc(NC(=O)c3cc(Br)c(Br)[nH]3)sc2c1 | > 1000 nM | > 1000 nM | > 1000 nM |  |  |  |  |  |  |  | 
Cc1[nH]c(C(=O)Nc2nc3c(OCc4ccccc4)cc(C(=O)O)cc3s2)c(Cl)c1Cl | 68 nM |  |  |  | 1 µg/mL (≈ 2.1 µM) | 0.0625 µg/mL (≈ 0.131 µM) | 2 µg/mL (≈ 4.2 µM) | 2 µg/mL (≈ 4.2 µM) | 0.5 µg/mL (≈ 1.05 µM) | < 0.0212 µg/mL | 16 µg/mL (≈ 33.6 µM)
